From ChEMBL document CHEMBL1221266, “Synthesis and SAR of novel, 4-(phenylsulfamoyl)phenylacetamide mGlu4 positive allosteric modulators (PAMs) identified by functional high-throughput screening (HTS)” (Bioorg Med Chem Lett, 2010)

Legend:
[1] = target: T1, Metabotropic glutamate receptor 4 (Homo sapiens, UniProt Q14833); test: Positive allosteric modulation of human mGlu4 receptor expressed in CHO cells assessed as potentiation of glutamate-induced calcium mobilization; assay type: functional, cell-based
Method in brief: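 Human mGlu4 co-expressed with the chimeric G protein Gqi5 in CHO cells. Compounds were tested in the presence of an EC20 glutamate concentration as 1:3 serial dilutions starting at 30 μM. Values are the mean of triplicates run on one day. For % PHCCC, each compound's maximal response was divided by the response to the control PAM PHCCC measured that same day.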

[2] = target: T1, Metabotropic glutamate receptor 4; test: Positive allosteric modulation of human mGlu4 receptor expressed in CHO cells assessed as potentiation of glutamate-induced calcium mobilization relative to PHCCC; assay type: functional, cell-based
Method in brief: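 Human mGlu4/Gqi5 CHO cells with an EC20 concentration of glutamate; compounds tested in 1:3 serial dilutions from 30 μM, in triplicate on one day. The maximal response elicited by each compound was divided by the response to the control PAM PHCCC measured on the same day.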

Homo sapiens = species on record: Homo sapiens; test: Fraction unbound in human plasma
[3] = Fraction unbound in rat plasma; assay type: ADME, cell-free
[4] = Metabolic stability in rat liver microsomes assessed as compound remaining after 60 mins; assay type: ADME, Microsome; settings: read-out: Stability
[5] = Metabolic stability in human liver microsomes assessed as compound remaining after 60 mins; assay type: ADME, Microsome; settings: read-out: Stability
[6] = target: T1, Metabotropic glutamate receptor 4; test: Positive allosteric modulation of human mGlu4 receptor expressed in CHO cells assessed as potentiation of glutamate-induced calcium mobilization at > 30 uM; assay type: functional, cell-based

T1 sequence (Q14833 whole entry): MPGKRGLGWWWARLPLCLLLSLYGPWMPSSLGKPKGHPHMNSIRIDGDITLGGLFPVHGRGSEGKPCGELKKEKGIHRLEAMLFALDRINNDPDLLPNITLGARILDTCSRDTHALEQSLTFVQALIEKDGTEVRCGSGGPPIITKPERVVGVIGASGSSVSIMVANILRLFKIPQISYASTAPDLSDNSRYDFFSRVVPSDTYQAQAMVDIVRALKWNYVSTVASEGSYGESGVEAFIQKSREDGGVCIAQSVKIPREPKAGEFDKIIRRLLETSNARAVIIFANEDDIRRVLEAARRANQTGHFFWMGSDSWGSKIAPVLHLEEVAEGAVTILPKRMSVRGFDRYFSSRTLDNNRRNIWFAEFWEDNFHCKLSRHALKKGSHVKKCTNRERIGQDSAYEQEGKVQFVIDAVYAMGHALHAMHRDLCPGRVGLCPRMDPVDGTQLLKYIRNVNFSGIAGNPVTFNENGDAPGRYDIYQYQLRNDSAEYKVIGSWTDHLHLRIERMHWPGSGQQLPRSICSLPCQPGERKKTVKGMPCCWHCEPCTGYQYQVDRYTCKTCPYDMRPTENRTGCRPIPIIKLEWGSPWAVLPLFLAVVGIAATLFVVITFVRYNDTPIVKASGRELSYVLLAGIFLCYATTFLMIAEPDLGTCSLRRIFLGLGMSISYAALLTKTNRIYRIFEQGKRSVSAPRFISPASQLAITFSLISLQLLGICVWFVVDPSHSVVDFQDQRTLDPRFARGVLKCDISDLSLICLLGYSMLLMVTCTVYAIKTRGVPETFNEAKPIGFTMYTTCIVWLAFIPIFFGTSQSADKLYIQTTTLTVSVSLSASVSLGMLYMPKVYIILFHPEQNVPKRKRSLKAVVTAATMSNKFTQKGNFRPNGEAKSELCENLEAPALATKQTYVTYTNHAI

Question: Which EC50 [1] does the source give for O=C(Nc1ccc(S(=O)(=O)Nc2ccccc2)cc1)c1ccccn1 here?
Answer: 177 nM

Question: And the Emax [2]?
Answer: 69.2%

Question: For O=C(Nc1ccc(CS(=O)(=O)c2ccccc2Cl)cc1)c1ccccn1, which EC50 [1] is on record?
Answer: 2170 nM

Question: What about the Emax [2] of the same molecule?
Answer: 46.5%

Question: For COCCNS(=O)(=O)c1ccc(NC(=O)c2ccccn2)cc1, which EC50 [1] is on record?
Answer: > 10000 nM

Question: What about the Emax [2] of the same molecule?
Answer: 22.1%

Question: With Cc1cc(C)c(NS(=O)(=O)c2ccc(NC(=O)c3ccccn3)cc2)c(C)c1 as the molecule, how does the fraction unbound (Homo sapiens) read?
Answer: 0.001

Question: What about the fraction unbound [3] of the same molecule?
Answer: 0.003

Question: What about the EC50 [1] of the same molecule?
Answer: 159 nM

Question: And the Emax [2]?
Answer: 60.5%

Question: What about the remaining at 1 h [4] of the same molecule?
Answer: 25.8%

Question: What does the source list for O=C(Nc1ccc(S(=O)(=O)Nc2ccccc2Cl)cc1)c1nccs1?
Answer: remaining at 1 h [5]: 0.84%; fraction unbound (Homo sapiens): 0.001; fraction unbound [3]: 0.001; EC50 [1]: 77.4 nM; Emax [2]: 79.4%; remaining at 1 h [4]: 1.2%

Question: For O=C(Nc1ccc(S(=O)(=O)NC2CCC2)cc1)c1ccccn1, which EC50 [1] is on record?
Answer: > 5000 nM

Question: What about the Emax [2] of the same molecule?
Answer: 64.4%

Question: For CC1CCN(S(=O)(=O)c2ccc(NC(=O)c3ccccn3)cc2)CC1, which EC50 [1] is on record?
Answer: 372 nM

Question: And the Emax [2]?
Answer: 35.8%

Question: Which EC50 [1] does the source give for O=C(Nc1ccc(S(=O)(=O)Nc2ccccc2Cl)cc1)c1ccncn1 here?
Answer: 478 nM

Question: What about the Emax [2] of the same molecule?
Answer: 103%

Question: For O=C(Nc1ccc(S(=O)(=O)Nc2ccccc2Cl)cc1)c1cccc(F)n1, which EC50 [1] is on record?
Answer: 122 nM

Question: And the Emax [2]?
Answer: 90%

Question: With O=C(Nc1ccc(S(=O)(=O)NC2CC2)cc1)c1ccccn1 as the molecule, how does the EC50 [1] read?
Answer: > 10000 nM

Question: And the Emax [2]?
Answer: 23.7%

Question: Which EC50 [1] does the source give for O=C(Nc1ccc(S(=O)(=O)Nc2cc(F)ccc2F)cc1)c1ccccn1 here?
Answer: 325 nM

Question: What about the Emax [2] of the same molecule?
Answer: 87.6%

Question: For COc1ccccc1NS(=O)(=O)c1ccc(NC(=O)c2ccccn2)cc1OC, which remaining at 1 h [5] is on record?
Answer: 1.3%

Question: What about the fraction unbound (Homo sapiens) of the same molecule?
Answer: 0.003

Question: And the fraction unbound [3]?
Answer: 0.127

Question: What about the EC50 [1] of the same molecule?
Answer: 132 nM

Question: And the Emax [2]?
Answer: 112%

Question: And the remaining at 1 h [4]?
Answer: 0.05%

Question: What does the source list for O=C(Nc1ccc(S(=O)(=O)Nc2ccccc2F)cc1)c1ccccn1?
Answer: EC50 [1]: 206 nM; Emax [2]: 91.7%

Question: Which remaining at 1 h [5] does the source give for CN(c1ccccc1Cl)S(=O)(=O)c1ccc(NC(=O)c2nccs2)cc1 here?
Answer: 0.1%

Question: And the fraction unbound (Homo sapiens)?
Answer: 0.005

Question: What about the fraction unbound [3] of the same molecule?
Answer: 0.37

Question: And the EC50 [1]?
Answer: 686 nM

Question: And the Emax [2]?
Answer: 25.4%

Question: What about the remaining at 1 h [4] of the same molecule?
Answer: 0.08%

Question: Which EC50 [1] does the source give for O=C(Nc1ccc(S(=O)(=O)Nc2ccccc2Cl)cc1)c1ccsc1 here?
Answer: 269 nM

Question: What about the Emax [2] of the same molecule?
Answer: 54.2%

Question: For COc1cccc(C(=O)Nc2ccc(S(=O)(=O)Nc3ccccc3Cl)cc2)n1, which EC50 [6] is on record?
Answer: Not Active

Question: And the Emax [2]?
Answer: 8.6%

Question: For O=C(Nc1ccc(S(=O)(=O)NC2CCCCC2)cc1)c1ccccn1, which EC50 [1] is on record?
Answer: 1030 nM

Question: What about the Emax [2] of the same molecule?
Answer: 63.1%

Question: With O=C(Nc1ccc(S(=O)(=O)Nc2ccc(Cl)c(C(F)(F)F)c2)cc1)c1ccccn1 as the molecule, how does the EC50 [6] read?
Answer: Not Active

Question: And the Emax [2]?
Answer: 19.5%

Question: For O=C(Nc1ccc(S(=O)(=O)Cc2ccccc2Cl)cc1)c1ccccn1, which Emax [2] is on record?
Answer: 46.3%

Question: What does the source list for O=C(Nc1ccc(S(=O)(=O)Nc2ccccc2Cl)c(Cl)c1)c1ccccn1?
Answer: remaining at 1 h [5]: 0.63%; EC50 [1]: 19.8 nM; Emax [2]: 102%; remaining at 1 h [4]: 0.02%

Question: What does the source list for O=C(Nc1ccc(S(=O)(=O)Nc2ccccc2Cl)cc1Cl)c1ccccn1?
Answer: EC50 [6]: Not Active; Emax [2]: 8.1%

Question: For O=C(Nc1ccc(S(=O)(=O)Nc2ccc(F)c(Cl)c2)cc1)c1ccccn1, which EC50 [6] is on record?
Answer: Not Active

Question: And the Emax [2]?
Answer: 19.8%

Question: With O=C(Nc1ccc(Cl)c(S(=O)(=O)Nc2ccccc2Cl)c1)c1ccccn1 as the molecule, how does the remaining at 1 h [5] read?
Answer: 11.9%

Question: What about the EC50 [1] of the same molecule?
Answer: 731 nM

Question: And the Emax [2]?
Answer: 54.9%

Question: And the remaining at 1 h [4]?
Answer: 0.05%

Question: Which results are given for O=C(Nc1ccc(S(=O)(=O)N2CCc3ccccc32)cc1)c1ccccn1?
Answer: EC50 [6]: Not Active; Emax [2]: 12%

Question: For Cc1cc(C)c(NS(=O)(=O)c2ccc(NC(=O)c3ccco3)cc2)c(C)c1, which fraction unbound (Homo sapiens) is on record?
Answer: 0.022

Question: What about the fraction unbound [3] of the same molecule?
Answer: 0.082

Question: What about the EC50 [1] of the same molecule?
Answer: 5960 nM

Question: And the Emax [2]?
Answer: 52%

Question: And the remaining at 1 h [4]?
Answer: 93.3%

Question: For O=C(Nc1ccc(S(=O)(=O)NCC2CC2)cc1)c1ccccn1, which EC50 [1] is on record?
Answer: > 5000 nM

Question: What about the Emax [2] of the same molecule?
Answer: 70.2%

Question: For O=C(Nc1ccc(S(=O)(=O)N2CCCC2)cc1)c1ccccn1, which EC50 [6] is on record?
Answer: Not Active

Question: And the Emax [2]?
Answer: 15.4%

Question: What does the source list for O=C(Nc1ccc(S(=O)(=O)Nc2ccccc2Cl)cc1)c1ccccn1?
Answer: remaining at 1 h [5]: 0.02%; fraction unbound (Homo sapiens): 0.001; fraction unbound [3]: 0.003; EC50 [1]: 27 nM; Emax [2]: 88.2%; remaining at 1 h [4]: 0.02%

Question: Which results are given for CN(c1ccccc1Cl)S(=O)(=O)c1ccc(NC(=O)c2ccncn2)cc1?
Answer: remaining at 1 h [5]: 2.5%; fraction unbound (Homo sapiens): 0.017; fraction unbound [3]: 0.027; EC50 [1]: 990 nM; Emax [2]: 31.1%; remaining at 1 h [4]: 3.3%
